In the library only some 1.9% were active in any assay of this set; here they are far more common.
STEP inh: blocks human striatal-enriched tyrosine phosphatase; P54829; recombinant STEP, OMFP fluorogenic substrate, fluorescence; inhibition, % at 20 µM; hit rate 0.25% among 360,000;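 active means inhibition at 20 µM, scaled per plate between control wells, above about 37%, limit read from the data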;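 further: 0% = DMSO with enzyme and substrate and 100% = substrate only without enzyme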
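material = STEP tyrosine phosphatase | reagent = fluorogenic phosphatase substrate OMFP at 25 µM final | doses = single compound dose of 20 µM, 1% DMSO final | schedule = 20 min reaction, room temperature, in the dark | measured by = fluorescence, 480/540 nm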
DNMT1 block: DNMT1 (human) enzyme inhibition. DNMT1 molecular beacon, Hinp1I cleavage, fluorescence. inhibition (reported as % activation of signal), % at 10 µM. hit rate 0.83% among 360,000. AID 588458; in the data active means inhibition above about 50%
Target sequence (P26358 504-1616 limits assumed): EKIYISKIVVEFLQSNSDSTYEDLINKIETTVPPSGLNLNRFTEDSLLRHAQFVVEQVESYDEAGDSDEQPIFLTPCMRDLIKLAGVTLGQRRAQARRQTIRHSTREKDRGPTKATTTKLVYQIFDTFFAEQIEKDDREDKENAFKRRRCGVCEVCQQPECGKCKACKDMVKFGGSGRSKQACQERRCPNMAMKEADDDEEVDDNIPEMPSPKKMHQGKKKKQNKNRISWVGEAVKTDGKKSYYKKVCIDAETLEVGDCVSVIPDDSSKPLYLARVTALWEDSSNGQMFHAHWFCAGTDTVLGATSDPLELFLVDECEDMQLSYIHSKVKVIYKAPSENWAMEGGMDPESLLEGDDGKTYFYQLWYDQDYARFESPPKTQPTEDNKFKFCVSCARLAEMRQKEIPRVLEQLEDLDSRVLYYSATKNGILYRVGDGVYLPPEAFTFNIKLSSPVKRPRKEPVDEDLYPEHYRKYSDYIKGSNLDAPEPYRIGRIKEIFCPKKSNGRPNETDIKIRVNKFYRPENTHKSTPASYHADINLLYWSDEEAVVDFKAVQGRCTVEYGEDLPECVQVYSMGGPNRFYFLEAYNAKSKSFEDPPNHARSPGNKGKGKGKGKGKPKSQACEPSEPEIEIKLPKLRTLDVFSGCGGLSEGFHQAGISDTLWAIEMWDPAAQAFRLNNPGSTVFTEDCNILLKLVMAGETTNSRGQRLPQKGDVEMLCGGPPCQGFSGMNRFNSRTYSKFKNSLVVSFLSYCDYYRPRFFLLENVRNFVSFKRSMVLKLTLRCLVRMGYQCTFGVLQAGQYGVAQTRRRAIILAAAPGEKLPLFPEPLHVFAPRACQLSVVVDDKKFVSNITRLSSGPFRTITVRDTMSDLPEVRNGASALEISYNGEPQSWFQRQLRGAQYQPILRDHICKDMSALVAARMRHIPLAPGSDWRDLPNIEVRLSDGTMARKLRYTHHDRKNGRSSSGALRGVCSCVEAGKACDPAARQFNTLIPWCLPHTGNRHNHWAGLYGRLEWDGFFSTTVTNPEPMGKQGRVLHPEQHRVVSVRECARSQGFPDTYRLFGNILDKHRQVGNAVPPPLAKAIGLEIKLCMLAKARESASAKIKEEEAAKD
SUMO1 PPI mod: modulators of human SUMO1-mediated protein-protein interactions; P63165; SUMO1 binding to a labelled peptide, TR-FRET, 1 h; inhibition, % at 20 µM; hit rate 0.33% among 360,000; AID 602429; in the data active means inhibition above about 37%
LMPTP block: LMPTP (human) inhibition; P24666; recombinant LMPTP-A, OMFP fluorogenic substrate, fluorescence intensity; inhibition, % at 20 µM; hit rate 0.22% among 360,000; AID 651560;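 active means compounds that cut the enzyme signal by at least half of the control window in the single-dose screen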;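 further: plate controls were DMSO wells with enzyme plus substrate for no effect and substrate without enzyme for full effect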
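Assay system: LMPTP-A, protein tyrosine phosphatase of low molecular weight / Medium: pH 6.0 Bis-Tris buffer with DTT and Triton X-100 / Schedule: 50 min enzyme reaction at room temperature, protected from light / Measured by: endpoint fluorescence intensity from OMFP dephosphorylation / Read-out basis: % inhibition relative to no-enzyme and uninhibited control wells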
CSN inh: inhibitors of human CSN-mediated cullin deneddylation; Q92905; Purified CSN, SCF-Nedd8-OG deneddylation, fluorescence polarization; inhibition, % at 12.5 µM; hit rate 0.38% among 360,000;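 active means pattern-corrected inhibition above about 35%, with an unprinted fluorescence ratio check between 0.5 and 1.5, limit read from the data, passing the limit was not always enough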;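 further: 0% = enzyme with substrate and 100% = substrate without enzyme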
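Assay system: HEK293T-derived human Csn5 enzyme; quantity: 0.24 nM enzyme; medium: Tris/NaCl/DTT buffer, pH 7.5; also added: substrate SCFSkp2-Nedd8OG, 10 nM; doses: 12.5 µM compound; schedule: 90 min reaction at room temperature; signal: FP; read-out: % inhibition of substrate cleavage by Csn5; benchmarks: substrate-only high control, full reaction low control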
Scp1 inh: Scp-1 (human) phosphatase inhibition. Q9GZU7. Recombinant Scp1, phosphopeptide, malachite green phosphate absorbance. inhibition, % at 20 µM. hit rate 0.88% among 340,000. AID 493091;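 active means inhibition above about 50% at 20 µM, limit read from the data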;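 further: plate controls were DMSO wells with enzyme for no effect and wells lacking enzyme for full effect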
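assay system = SCP-1 phosphatase catalytic domain, residues 76-261 | buffer or medium = 50 mM Tris acetate pH 5.5, 0.005% Tween-20, 10 mM MgCl2 | incubation = enzyme reaction 45 min at room temperature, colour 5 min, stabilisation 30 min | signal = Phosphate-binding colour reagent, absorbance read at 630 nm | measure = % inhibition at 20 µM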
Numbers without * were called inactive; · = no result shown.

SMILES | STEP inh | DNMT1 block | SUMO1 PPI mod | LMPTP block | CSN inh | Scp1 inh
CS/C(=N\S(=O)(=O)c1cccs1)Nc1ccc(F)cc1 | 0 | 3 | 1 | -1 | -4 | -2
COc1ccccc1C(=O)OC(C)CN1CCN(C)CC1 (stereo not drawn) | 1 | 1 | 2 | -4 | 7 | 0
Nc1c(C(=O)Nc2nccs2)sc2nc(-c3cccs3)cc(C(F)(F)F)c12 | -2 | -4 | 7 | 1 | 64 | 12
CC1(C)Cc2c(c(N3CCOCC3)nc3sc(-c4ccc(C(=O)O)o4)c(N)c23)CO1 | 2 | -13 | -13 | 1 | 62* | 12
COc1ccc(OC)c(NC(=S)N2CCC(C(O)(c3ccccc3)c3ccccc3)CC2)c1 | 0 | -4 | 1 | 0 | -7 | -2
Cc1cc2oc(C(=O)Nc3ccc(S(N)(=O)=O)cc3)c(C)c2cc1Cl | 2 | 33 | 2 | -1 | 4 | -4
CCC1(C)Cc2c(sc(NC(=S)NC(=O)c3ccccc3)c2C#N)CO1 (stereo not drawn) | 1 | -5 | -5 | 52* | 2 | -3
O=C(O)CN1C(=O)/C(=C\c2cn(-c3ccccc3)nc2-c2ccccc2)SC1=S | 9 | -3 | -6 | 2 | 0 | 22
Cc1cc(C)n(-c2ccc(C(=O)O)cc2)n1 | 0 | -2 | -5 | -2 | -6 | 4
COc1ccccc1Oc1ccc(N2CC(C(=O)OCC(=O)c3ccccc3)CC2=O)cc1 (stereo not drawn) | 1 | -4 | 5 | 3 | 4 | -15
CC(C)(C)c1cc(C(=O)O)n(Cc2ccc(Cl)cc2Cl)n1 | 1 | 3 | 49* | 0 | 1 | -13
COc1ccc(C2=CC3=C(Br)C(=O)C(C)(OC(=O)C4CCCC4)C(=O)C3=CO2)cc1 (stereo not drawn) | 1 | 9 | 56* | 0 | 12 | 4
O=C1N(Cc2cccnc2)C[C@@H]2C[C@@H](c3cccc(OC4CCCC4)c3)N3CCC[C@@]123 | 1 | -6 | -1 | 2 | 0 | -2
COc1ccc(S(=O)(=O)NCCN2CCOCC2)c2ccccc12 | 1 | -2 | -1 | -1 | 2 | -6
S=c1[nH]nc(-c2cc(-c3ccccc3)n[nH]2)n1/N=C/c1cccc(Cl)c1 | 9 | 5 | 88* | 10 | 70 | 4
O=C(COc1ccc(Br)cc1Cl)NC(=O)Nc1ccc2c(c1)OCCO2 | 3 | 50 | 2 | 4 | 2 | 3
OC(COc1ccc(Br)cc1)CN1CCN(c2ccccc2)CC1 (stereo not drawn) | 1 | 2 | 1 | 0 | 1 | -7
CC(C)n1cnc2c(Nc3ccc(F)c(Cl)c3)nc(NCCO)nc21 | -1 | -6 | 10 | 28 | -2 | -4
CC(NC(=O)C1CCN(C(=O)c2cccs2)CC1)c1ccc(S(N)(=O)=O)cc1 (stereo not drawn) | -2 | -132 | -139 | -9 | 101* | -10
N#Cc1c(NC(=O)Cn2c(=O)oc3ccccc32)oc(-c2ccccc2)c1-c1ccccc1 | -3 | -10 | 41* | 5 | 1 | -12
CCOC(=O)C(C)S(=O)(=O)c1ccc(C(F)(F)F)cn1 (stereo not drawn) | -1 | -4 | -1 | 0 | -1 | -7
COc1ccc(C(=O)/C(C#N)=N/Nc2ccc([N+](=O)[O-])cc2)cc1 | 96* | -2 | -61 | 73* | 2 | 66*
COCCCn1c(=O)/c(=C\c2ccc(OC(F)F)c(OC)c2)s/c1=C(/C#N)C(=O)NCCOC | -4 | -3 | -7 | -3 | 57* | -12
CN1CCN(C(=O)c2sc(=S)n(-c3ccccc3)c2N)CC1 | 96* | -2 | -11 | 2 | 8 | 22
O=C(O)c1cccc2cccc(-c3c4ccc(=O)c(O)c-4oc4c(O)c(O)ccc34)c12 | 99* | 70* | 119* | 95* | 25 | 104*
SMILES | STEP inh | DNMT1 block | SUMO1 PPI mod | LMPTP block | CSN inh | Scp1 inh
C=CC[C@]12C[C@@H](OC)C(=O)C=C1O[C@@H](c1ccc(OC)c(OC)c1)[C@H]2C | 3 | -2 | 6 | 1 | 3 | 1
CCn1c2ccccc2c2cc(/C=N/NC(=O)c3cccc(C)c3)ccc21 | 0 | -5 | 0 | 2 | 45* | -6
COc1cc(C#Cc2c(C=O)n(C)c3ccccc23)cc(OC)c1 | -4 | -2 | -7 | 0 | 6 | -11
COc1ccccc1Nc1nc(N)nc(CN2CCc3ccccc3C2)n1 | -5 | -4 | 1 | 2 | 5 | -2
Nc1ccc(C(=O)O)c(O)c1 | -1 | -1 | 0 | 0 | -1 | 24
O=[N+]([O-])c1ccccc1N/N=C/c1cccc(O)c1O | 9 | 43 | 45* | 3 | -3 | -2
CN1CCc2c(sc3c2C(=O)NC(c2cccs2)N3)C1 (stereo not drawn) | -3 | -8 | -3 | -2 | 4 | -2
Cc1ccc(N=c2ssnc2Cl)cc1 | 7 | -1 | -8 | 47 | 2 | 1
Cc1cc(N2CCN(C(=O)Nc3ccccc3C#N)CC2)c2ccccc2n1 | 2 | 0 | -1 | 51* | -2 | 6
CCS(=O)(=O)N1N=C(c2ccc(NS(C)(=O)=O)cc2)CC1c1ccccc1 (stereo not drawn) | 0 | 2 | -3 | 0 | 35* | -4
C/C(=N\NS(=O)(=O)c1ccc(Cl)c([N+](=O)[O-])c1)c1cc2ccccc2o1 | -2 | 8 | -4 | 60* | 1 | -13
O=C1CCCN1CCCNS(=O)(=O)c1ccc(Br)cc1 | -1 | 3 | -2 | -1 | -6 | 1
Cc1cc2nc(-c3ccco3)c(Cc3cccc(Cl)c3)n2c(C)c1Br | · | · | 26 | 12 | 36* | ·
CCN1/C(=C/c2cccc[n+]2C)Sc2ccc(OC)cc21 | -1 | 1 | -43 | 2 | 2 | 109*
COc1ccc(C2c3c(oc4ccccc4c3=O)C(=O)N2CCN2CCOCC2)cc1OC (stereo not drawn) | -4 | 2 | -11 | -2 | 1 | 3
Cc1ccc(S(=O)(=O)NCCCCCC(=O)NC(C)(C)CO)cc1 | 0 | 0 | 2 | -2 | 1 | -3
CC(C)N(C(=O)CSc1nnnn1-c1ccc2c(c1)OCO2)C(C)C | 1 | 3 | 0 | 1 | -14 | -9
O=C(O)c1ccccc1N/N=C/c1c(Sc2nnnn2-c2ccccc2)nc2ccccn2c1=O | -13 | 36 | -19 | -1 | 97* | 42
COc1ccc(C(=O)N=C2SC3CS(=O)(=O)CC3N2Cc2ccc(F)cc2)cc1 (stereo not drawn) | -1 | 9 | -1 | 1 | 3 | -3
O=C(O)c1ccc(N/N=C/c2ccc(OC(=O)c3cccc(Cl)c3)cc2)cc1 | 1 | 7 | 61* | 10 | -2 | 40

From PubChem BioAssay
